In the library only some 3.7% were active in any assay of this set; here they are far more common.
B2AR ag: agonists of human beta-2 adrenergic receptor inducing internalization; Am2.2-beta2AR cells, FAP receptor internalization, flow cytometry; response, % (no concentration beside the values); hit rate 0.43% among 340,000;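 active = response above a set limit, near 3 SD of response in nonfluorescent compounds, cut at about 42% in these data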
Dynein cargo inh: blocks dynein driven cargo transport along microtubules | z-score, hits read low | 3617.4 mouse cells, GR-EGFP nuclear translocation imaging; test concentration mostly 20 µM; stimulated with dexamethasone, 1 µM; hits give low values | hit rate 0.47% among 220,000 | AID 1381;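 active = plate z-score of nuclear minus cytoplasmic receptor signal below a set negative limit, without overly bright fluorescence or cell loss, cut at about -3.5 in these data, passing the limit was not always enough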;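 also: z-score of nuclear minus cytoplasmic ring GR-EGFP intensity difference per well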
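medium = tetracycline-free induction medium containing charcoal-stripped FBS | also added = 1.0 µM final dexamethasone stimulus | schedule = 48 h induction, 1 h compound, 30 min dex at 37 °C | technique = fixed, Hoechst-stained cells imaged at 10x for EGFP | measure = GR-EGFP nuclear translocation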
Mdm2-MdmX inh: inhibitors of human Mdm2/MdmX interaction; O15151+Q00987; SaOS-2 split-luciferase Mdm2/MdmX complementation, luminescence; inhibition, % at 8 µM; hit rate 3% among 330,000; AID 485346;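 active = inhibition of at least 50% at 8 µM in the primary screen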
Target sequence (O15151 whole entry, looked up): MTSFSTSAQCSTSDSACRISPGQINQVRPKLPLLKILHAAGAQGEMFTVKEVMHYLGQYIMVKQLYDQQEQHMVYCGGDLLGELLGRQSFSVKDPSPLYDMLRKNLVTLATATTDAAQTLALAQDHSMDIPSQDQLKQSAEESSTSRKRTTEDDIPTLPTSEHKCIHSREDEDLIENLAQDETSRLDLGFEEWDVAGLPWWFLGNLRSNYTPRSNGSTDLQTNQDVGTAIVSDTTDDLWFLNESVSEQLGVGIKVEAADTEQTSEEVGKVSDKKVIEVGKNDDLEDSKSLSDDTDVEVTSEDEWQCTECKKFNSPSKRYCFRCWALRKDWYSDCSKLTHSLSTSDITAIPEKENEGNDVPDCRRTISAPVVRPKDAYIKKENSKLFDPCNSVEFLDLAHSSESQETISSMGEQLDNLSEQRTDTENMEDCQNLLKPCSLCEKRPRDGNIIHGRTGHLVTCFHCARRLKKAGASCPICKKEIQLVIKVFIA
Target sequence (Q00987 whole entry, looked up): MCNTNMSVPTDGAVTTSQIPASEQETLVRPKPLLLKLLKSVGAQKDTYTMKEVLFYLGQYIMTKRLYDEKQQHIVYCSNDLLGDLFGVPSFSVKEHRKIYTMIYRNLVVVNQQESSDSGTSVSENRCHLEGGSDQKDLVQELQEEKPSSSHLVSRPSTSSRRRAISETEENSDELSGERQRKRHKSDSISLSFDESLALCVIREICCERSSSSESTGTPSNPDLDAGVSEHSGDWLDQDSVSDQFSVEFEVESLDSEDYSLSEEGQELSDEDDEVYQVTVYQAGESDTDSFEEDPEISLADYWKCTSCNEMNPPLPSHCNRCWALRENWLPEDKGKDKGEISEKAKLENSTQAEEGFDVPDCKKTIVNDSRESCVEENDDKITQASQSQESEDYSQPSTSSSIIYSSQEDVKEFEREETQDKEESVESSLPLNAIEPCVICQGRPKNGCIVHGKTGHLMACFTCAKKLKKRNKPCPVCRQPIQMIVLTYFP
UPR CHOP act: activators of apoptotic arm of unfolded protein response (CHOP); AID 449763; hit rate 0.34% among 330,000; CHO-CHOP luciferase reporter, UPR activation, luminescence; percent of tunicamycin response over DMSO baseline; activation, % at 10 µM;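 active = at 10 µM dose, activation of 40% or more, normalized to positive control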;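 also: 100% = tunicamycin at 10 µg/mL and 0% = DMSO alone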
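System: CHO-CHOP luciferase reporter cell line | Buffer or medium: F12 medium containing 10% fetal bovine serum | Doses: One dose, 10 µM in 0.5% DMSO | Times: 6 h compound exposure at 37 °C after overnight seeding | Signal: Luciferase luminescence | Read-out: % activation vs tunicamycin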
UPR XBP1 act: adaptive UPR (XBP1) activation. AID 463104. activation, % at 20 µM. CHO-XBP1 luciferase reporter, IRE1-XBP1 UPR activation, luminescence; percent of tunicamycin response, DMSO as zero. hit rate 0.33% among 330,000;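 active = versus positive control, 20 µM dose yields 30% or more activation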;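 also: 100% = tunicamycin at 10 µg/mL and 0% = DMSO only wells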
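Material: CHO cell line with stable XBP1 luciferase reporter; schedule: 16-18 h cell attachment at 37 °C, then 6 h compound exposure; signal: glow luminescence from Steady-Glo reagent; medium: serum-containing F12 medium, 10% FBS; benchmarks: tunicamycin 10 µg/mL and vehicle-only wells; read-out: percent activation relative to tunicamycin reference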
MDM2 E3 inh: Mdm2 E3 ligase (human) inhibition; hit rate 0.11% among 210,000; signal enhancement, % at 5 µM; AID 1230; cell-based MDM2 ubiquitination luciferase reporter, 2 h; 0 = plate control, 100 = twice control, blank-subtracted;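 active = signal enhancement of 30% or more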;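 also: luminescence tracks abundance of the self-degrading MDM2-luciferase fusion protein; higher signal means inhibition of MDM2 E3 ligase activity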
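Timing – 2 h compound exposure at 37 °C · Assay system – mammalian cells stably expressing self-ubiquitinating, self-degrading MDM2 E3–luciferase fusion · Amount – 2000 cells seeded into each well · Measure – % luminescence enhancement versus blank-corrected plate control mean · Measured by – SteadyLite luminescence, 15 min reagent step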
Mdm2-MdmX conf: confirmation of human Mdm2/MdmX interaction inhibitors; AID 489028; hit rate 55% among 10,000; inhibition, % at 8 µM; shares compounds with Mdm2-MdmX inh; Mdm2-MdmX binding, luminescent assay; in the data active = inhibition above about 40%
FLuc counter: counter-screen for Mdm2/MdmX inhibitors: full-length luciferase; SaOS-2 full-length luciferase counterscreen, luminescence; shares compounds with Mdm2-MdmX inh; inhibition, % at 8 µM; hit rate 77% among 6,200;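 active = mean inhibition at 8 µM reaching about 37%, which flags the compound as non-specific, limit read from the data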;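 also: p53-null SaOS-2 cells with luciferase driven by a doxycycline-inducible promoter; compound on cells about two nights before reading with doxycycline added after day one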
The depositor's hits bear a star; . = not tested or not shown.

SMILES	B2AR ag	Dynein cargo inh	Mdm2-MdmX inh	UPR CHOP act	UPR XBP1 act	MDM2 E3 inh	Mdm2-MdmX conf	FLuc counter
C[C@@H]1CN([C@H](C)CO)C(=O)c2cc(NC(=O)Nc3ccc(C(F)(F)F)cc3)ccc2O[C@H]1CN(C)S(=O)(=O)c1ccc(Cl)cc1	-5	.	85*	7	4	.	16	.
CC(C)OC(=O)c1c(N)n(CCCN2CCOCC2)c2nc3ccccc3nc12	-4	3	11	-1	0	-11	.	.
Cc1cc(NC(=O)/C=C/C(=O)N(CC(=O)NC2CCCC2)c2cccc3ccccc23)no1	0	-1	53*	-2	-2	-1	32	.
COc1ccc(/C=C/C(=O)Nc2ccc3nc4n(c(=O)c3c2)CCCC4)cc1OC	7	0.011	60*	2	-1	-13	14	.
O=C(NCc1cccs1)C1CCN(c2ccc(S(=O)(=O)N3CCOCC3)cc2Cl)CC1	24	-0.92	63*	0	2	-8	43*	91*
C/C(=N\NC(=O)c1ccc(Cl)c(Cl)c1)c1ccc(Br)s1	-5	-0.9	68*	15	10	-2	55*	47*
COC(=O)[C@@]1(Cc2ccccc2)[C@H]2C(=O)N(Cc3ccccc3)C(=O)[C@H]2[C@H]2CN=C(SCc3ccc(Cl)cc3)N21	3	.	99*	11	0	.	99*	53*
CCOC(=O)C1=C(c2ccccc2)NC(N)=NC1c1ccc(OCc2ccc(C(=O)OC)cc2)cc1 (stereo unspecified)	4	-1.3	100*	2	12	-10	35	72*
CCN1C(=NCC(C)C)N[C@@H](c2cccc(C(F)(F)F)c2)C(C(=O)OC)=C1C	3	.	57*	-1	-3	.	33	60*
COC(=O)C1=C(C)NC2=C(C(=O)c3ccccc32)C1c1cccc(OC)c1 (stereo unspecified)	-17	-1.4	24	2	1	3	.	.
Cc1nc(SCC(=O)Nc2nc3ccccc3s2)c(C#N)c(C)c1C	1	0.083	100*	-10	-7	-80	100*	53*
Cc1cc(C(=O)N2CCN(S(=O)(=O)c3ccc(F)c(Cl)c3)CC2)c(C)o1	3	.	12	-1	2	.	.	.
CC1=C(C#N)C(=O)NC(=O)/C1=C/c1ccc(-c2ccc(S(N)(=O)=O)cc2)o1	-1	3	-5	1	0	-5	.	.
CC(=O)Nc1ccc2[nH]c3ccccc3c2c1	2	0.57	-7	0	-3	6	.	.
O=C(O)c1cccc(NC(=S)NC(NC(=O)c2cccc([N+](=O)[O-])c2)C(Cl)(Cl)Cl)c1 (stereo unspecified)	6	-0.18	16	-2	5	.	.	.
CCCCN=C1NN=C(c2ccc3c(c2)OCCO3)CS1	4	-0.27	-39	2	-7	-56	.	.
CCC(=O)Nc1sc2c(c1C#N)CCC2	-3	-0.36	-14	-1	0	-19	.	.
Cn1cnc([N+](=O)[O-])c1S(=O)(=O)c1cccc(Cl)c1	14	-3.3	68*	-11	-8	-21	34	21
O=C(Nc1ccc(Cl)cc1)Nc1ccc(N2CCCC2)c(S(=O)(=O)Nc2ccccc2Cl)c1	17	-0.34	96*	16	11	-14	90*	24
Cn1nnnc1Sc1ncnc2scc(-c3ccccc3Cl)c12	-2	.	68*	1	2	.	59*	21
COC(=O)C1=CN(c2cc(C)cc(C)c2)C=C(C(=O)OC)C1c1cccc(F)c1	-1	.	53*	-1	-1	.	37	106*
COC(=O)c1ccc(CSc2nc3ccccc3c(=O)n2-c2ccc(OC)c(OC)c2)o1	13	0.83	11	-1	8	-7	.	.
CCOCCCNC(=O)c1cc2c(s1)-c1ccccc1SC2	21	.	30	3	-1	.	.	.
CCCCCn1c(=O)[nH]c2cc(C(=O)NCCCN(CC)CC)ccc2c1=O	12	-0.71	-11	-3	-2	-14	.	.

From PubChem BioAssay
